# The RNAGym collection of RNA variant scans (doi:10.1038/s41586-018-0170-7)
# B1: tRNA (parent)
# chain: GUUCCGUUGGCGUAAUGGUAACGCGUCUCCCUCCUAAGGAGAAGACUGCGGGUUCGAGUCCCGUACGGAACG
# Variants of: B1
# Experiment: yeast fitness, log relative to wild type (ln ratio); higher = fitter; tRNA-Arg(CCU), competitive growth, 37 C, 1 M NaCl
# Procedure, shortened: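 Two independent transformations put a combinatorial tRNA-Arg(CCU) variant library on a HIS3 centromeric plasmid into BY4742 lacking the chromosomal gene. Pools were grown in SC-HIS at 30 °C for 4 generations, then in SC-HIS 1M NaCl at 37 °C for ~6.5 generations (~26.5 h), with three outputs taken per input. Fitness compares a genotype's generations with the wild type's as a natural log ratio. Those generations are OD-scaled log2 output/input frequencies, inverse-variance weighted across replicates, from 125 bp paired-end Illumina counts.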
row,Variant,yeast fitness (ln)
1,U2C G6A C46U C66U A69G A70U,-0.138
2,U2G C27U C66A A69G A70U C71U,-0.431
3,G1A G6A C27U A43C C66A A70G C71U,-0.267
4,G1A G6A C27U C46U A70U,-0.164
5,U2C G6U C27U C66U A70U,-0.194
6,G6A C27U A43C C46U A69G C71U,-0.344
7,U2G G6A C27U A43C C46U C66U A69G A70U C71U,-0.433
8,U2G G6A C27U C66A C71U,-0.216
9,G1A U2G G6U A43C C46U A69G A70G,-0.334
10,U2C G6A C66U A70G,-0.00663
11,G1A U2G G6A C46U C66U A69G A70U C71U,-0.141
12,U2G A43C C66A C71U,-0.267
13,G1A G6A A69G C71U,-0.146
14,U2G G6U C27U C66U A69G C71U,-0.427
15,U2G G6A C27U A43C C46U C71U,-0.134
16,C27U A43C C46U A69G C71U,-0.207
17,G1A U2G C66U A69G A70U,-0.197
18,U2G C46U A69G A70U,0.00211
19,U2C G6U C27U A43C C46U A69G A70G C71U,-0.188
20,U2C C46U,0.0244
21,G6U C27U C66U A69G A70G,-0.306

row,Variant,yeast fitness (ln)
1,U2C G6A C27U A43C C46U A69G A70U C71U,-0.359
2,G1A U2G G6U A43C C46U C66U A70G C71U,-0.418
3,U2C G6U C27U C66U A69G A70G,-0.277
4,G6A C27U C66A A70G,-0.136
5,G1A G6U A69G A70U C71U,-0.407
6,G1A U2C G6U C66A C71U,-0.115
7,G1A U2C G6U C27U C46U A69G A70G C71U,-0.272
8,U2C G6U A43C C46U A70U C71U,-0.125
9,G1A G6U C27U A43C C66U A69G C71U,-0.258
10,G1A U2G G6A A43C C46U C66U A69G A70U C71U,-0.425
11,G6U C27U A70G C71U,-0.368
12,G1A A43C C46U C66U A69G A70G,-0.222
13,G1A U2G G6U A43C C46U C66A A70U,-0.303
14,U2C G6A C27U C46U C66A A70G C71U,-0.228
15,U2G C46U C66U A70G,-0.11
16,U2C G6U C46U C66U A70U C71U,-0.202
17,U2G G6A C27U A43C C46U A69G C71U,-0.22
18,G1A U2G G6A C27U C46U C66A A69G A70G C71U,-0.317
19,G1A G6U C27U C46U,-0.207
20,G1A G6A C27U C46U C66U A70G,-0.236
21,G1A U2G A70G C71U,-0.212

row,Variant,yeast fitness (ln)
1,G1A G6U C27U C46U C66A A70U,-0.249
2,G6A C46U C66A C71U,-0.349
3,U2C G6A C27U C66A A70G C71U,-0.106
4,G6U C27U A69G C71U,-0.342
5,G1A U2G G6U C46U C66A A70U C71U,0.00484
6,G1A G6U A43C C46U A70G C71U,-0.301
7,U2G C46U C66U A69G A70U,-0.0704
8,U2G G6A A70U,-0.0249
9,G1A G6U C27U C46U C66U A69G A70G,-0.28
10,U2G G6U C27U A43C C46U C66A A69G A70G C71U,-0.279
11,U2G G6A C66U A69G C71U,-0.217
12,U2C G6U C27U A43C C46U C66A A69G A70U C71U,-0.26
13,U2G G6A A43C C46U A69G A70G,-0.169
14,U2G C27U A43C C46U A70U,-0.00371
15,G6U C71U,-0.261
16,U2G G6A A43C C66U C71U,-0.388
17,G1A U2G G6A C27U A43C C46U C66U A69G A70U,-0.436
18,G6A A43C C46U A70G C71U,-0.207
19,U2C C66U C71U,-0.0912
20,U2G C27U A43C C46U C66A A70U C71U,-0.262
21,U2C G6A A69G A70U,-0.0533

row,Variant,yeast fitness (ln)
1,C27U A43C C46U A70G C71U,-0.209
2,U2C C27U A43C C46U C66A A69G A70U C71U,-0.472
3,G1A G6A C27U A43C C46U A70U C71U,-0.263
4,C27U C46U A69G C71U,-0.0597
5,G1A G6A C27U C46U C66A A69G A70G C71U,-0.145
6,U2G C27U C46U A69G,-0.0724
7,G1A G6U C27U C46U C66U A70G,-0.234
8,U2G C27U C46U C66A A70U C71U,-0.134
9,C27U A70G,-0.037
10,G1A U2G C27U A43C C66U A69G A70G,-0.492
11,G1A U2C G6U C27U C46U C66U A70G C71U,-0.169
12,G6U C27U C46U C66U A69G C71U,-0.543
13,G1A C66U A70G C71U,-0.287
14,G1A G6U C27U A43C C46U C66A A69G C71U,-0.671
15,G1A U2G C27U C46U C66U A69G C71U,-0.307
16,G6A C27U C71U,-0.204
17,G1A U2G C27U A43C C66A A70G,-0.255
18,G1A C66U,-0.0546
19,U2C C46U C66U A70G C71U,-0.00524
20,G1A U2G C27U A43C C46U C66A A69G A70G,-0.146
